Measured values of several laboratories.
Protocols differ between the studies behind these lines.
PRKCH: Protein kinase C eta type (PRKCH, Homo sapiens, UniProt P24723)
ST14: Suppressor of tumorigenicity 14 protein (ST14, Homo sapiens, UniProt Q9Y5Y6)
CDK2 with cyclin A2: Cyclin-dependent kinase 2, with cyclin A2 (CDK2, Homo sapiens, UniProt P24941)

target | test | conditions | measurement | result | SMILES
PRKCH | enzyme activity, inhibitor | 1 µM | remaining activity | 115% | COc1cc(-c2cncc3c2CN(C)Cc2cc(N4CCNCC4)ccc2-3)cc(OC)c1OC
ST14 | enzyme activity, inhibitor | 0.1 µM | remaining activity | 84% | N=C(N)NCCC[C@H](NC(=O)C1(NC(=O)[C@H](Cc2cscn2)NC(=O)CCc2ccccc2)CCCC1)C(=O)c1nc2ccccc2s1
PRKCH | binding, competition with immobilised ligand | 1 µM | remaining binding | 100% | C=CC(=O)N1CCC(COCC(=O)N2CCN(c3nc(-c4cnc(N)nc4C(F)F)nc(N4CCOC[C@@H]4C)n3)CC2)CC1
CDK2 with cyclin A2 | enzyme activity, inhibitor | 1 nM | inhibition | 4.03% | CC(=O)Nc1c(N)nc(SCC(=O)N/N=C/c2ccc([N+](=O)[O-])cc2)[nH]c1=O
Cyclin-dependent kinase 8, with cyclin C (CDK8, Homo sapiens, UniProt P49336) | enzyme activity, inhibitor, radiometric | 1 µM | remaining activity | 105% | CNc1ncc2c(/C=C/C(=O)N3CCC(OC)CC3)nn(Cc3cccc(C(F)(F)F)c3)c2n1
ST14 | enzyme activity, inhibitor | 0.1 µM | remaining activity | 45% | CCC[C@H](NC(=O)[C@H](Cc1cscn1)NC(=O)CCc1ccccc1)C(=O)N[C@@H](CCCNC(=N)N)C(=O)c1nc2ccccc2s1
CDK2 with cyclin A2 | enzyme activity, inhibitor | 1 nM | inhibition | 8.32% | CC(=O)Nc1c(N)nc(SCC(=O)NN)[nH]c1=O
ST14 | enzyme activity, inhibitor | 0.1 µM | remaining activity | 41% | C=CC[C@H](NC(=O)[C@H](Cc1cscn1)NC(=O)CCc1ccccc1)C(=O)N[C@@H](CCCNC(=N)N)C(=O)c1nc2ccccc2s1
Angiopoietin-1 receptor (TEK, Homo sapiens, UniProt Q02763) | binding, competition with immobilised ligand | 1 µM | remaining binding | 60% | Cc1cc([C@@H](C)Nc2ccccc2C(=O)O)c2nc(N3CCC(F)(F)CC3)c(C#N)c(=O)n2c1
CDK2 with cyclin A2 | enzyme activity, inhibitor | 200 pM | inhibition | 12.3% | CNC(=O)c1cc(Oc2ccc(NC(=O)Nc3ccc(Cl)c(C(F)(F)F)c3)cc2)ccn1
